Laboratory results published in ChEMBL document CHEMBL3813618, “Polyhalogenated Indoles from the Red Alga Rhodophyllis membranacea: The First Isolation of Bromo-Chloro-Iodo Secondary Metabolites” (J Nat Prod, 2016).

Assays:
Saccharomyces cerevisiae = test: Antifungal activity against Saccharomyces cerevisiae BY4741 assessed as growth inhibition; assay type: functional
Outline: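 Wild-type strain BY4741 grown in liquid synthetic complete medium with compound; cell density read at A600. Concentration giving 50% growth inhibition determined relative to untreated controls.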

[1] = Cytotoxicity against human HL60 cells assessed as cell growth inhibition after 48 hrs by MTT assay; assay type: functional, cell-based; settings: HL-60, 48 h
Outline: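 Cell proliferation MTT assay, 48 h exposure of HL-60 promyelocytic leukemia cells to compound at various concentrations; dose-response generated relative to untreated HL-60 control cells. n = 1 or 2 independent experiments, duplicate wells per experiment.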

Structure (SMILES)	IC50 (Saccharomyces cerevisiae)	IC50 [1]
Clc1[nH]c2c(Br)ccc(Br)c2c1Cl	23 µM	28 µM
CC(=O)CC1(O)C(=O)Nc2cccc(Cl)c21 (stereo not drawn)	> 49 µM	61 µM
Clc1[nH]c2c(Br)c(I)ccc2c1Cl	39 µM	49 µM
Brc1ccc2c(Br)c(Br)[nH]c2c1Br	69 µM	38 µM
Clc1[nH]c2c(Br)c(Br)ccc2c1Cl	63 µM	61 µM
Clc1c(Br)[nH]c2c(Br)c(Br)ccc12	> 83 µM	78 µM
O=C1Nc2cccc(Cl)c2C1=O	> 61 µM	
